ChEMBL document CHEMBL1122584 (1984)
Peptide text beside a SMILES is read from it.

Columns and labels:
[1] = organism: Rattus norvegicus; assay: (§1) Compound was evaluated for its glycogenolytic activity in normal male rats and the plasma glucose level was determined at 1 ug/100 g of body weight; format: functional, organism-based
In short: (§2)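 Groups of five, anesthetized with sodium pentobarbital (6–7 mg/100 g), given peptide in saline s.c. (0.5 mL) 30 min later. Jugular blood was drawn at 15 min into EDTA, and plasma glucose was measured by glucose oxidase. Mean ± SD, n = 5.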

[2] = organism: Rattus norvegicus; assay: Compound was evaluated for its glycogenolytic activity in normal male rats and the plasma glucose level was determined at 2 ug/100 g of body weight; format: functional, organism-based; in short: as §2
[3] = organism: Rattus norvegicus; assay: Potency of glycogenolytic activity was reported by four point assay; format: functional
[4] = organism: Rattus norvegicus; assay: Compound was evaluated for its glycogenolytic activity in normal male rats and the plasma glucose level was determined at 4 ug/100 g of body weight; format: functional, organism-based
In short: as §2, with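 “Male Charles River CD rats (175–350 g), fed and kept at 24 ± 2 °C under a 0500–1900 h light cycle for at least 1 week. Groups” for “Groups”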

[5] = organism: Rattus norvegicus; assay: Compound was evaluated for its glycogenolytic activity in normal male rats and the plasma glucose level was determined at 6 ug/100 g of body weight; format: functional, organism-based
In short: as §2, with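 “Male Charles River CD rats (175–350 g), fed and kept at 24 ± 2 °C under a 0500–1900 h light cycle for at least 1 week. Groups” for “Groups”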

[6] = organism: Rattus norvegicus; assay: Compound was evaluated for its glycogenolytic activity in normal male rats and the plasma glucose level was determined at 12 ug/100 g of body weight; format: functional, organism-based
In short: as §2, with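 “Male Charles River CD rats (175–350 g), fed and kept at 24 ± 2 °C under a 0500–1900 h light cycle for at least 1 week. Groups” for “Groups”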

[7] = organism: Rattus norvegicus; assay: as §1; format: functional, organism-based; remark: listed apart in the source
In short: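 Male Charles River CD rats (175–350 g), fed, anesthetized with sodium pentobarbital (6–7 mg/100 g), dosed subcutaneously 30 min later with peptide in saline (0.5 mL, gelatin-coated syringes), groups of five. Jugular blood drawn exactly 15 min post-injection into EDTA, and plasma glucose measured by glucose oxidase. Values are mean ± SD, n = 5.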

[8] = organism: Rattus norvegicus; assay: Compound was evaluated for its glycogenolytic activity in normal male rats and the plasma glucose level was determined at 0.5 ug/100 g of body weight; format: functional, organism-based
[9] = organism: Rattus norvegicus; assay: potency of glycogenolytic activity was reported by four point assay.; format: functional, organism-based

Molecule	Plasma glucose [1] [mg 100ml-1]	Plasma glucose [2] [mg 100ml-1]	Potency [3] [%]	Plasma glucose [4] [mg 100ml-1]	Plasma glucose [5] [mg 100ml-1]	Plasma glucose [6] [mg 100ml-1]	Plasma glucose [7]	Plasma glucose [8]	Potency [9] [%]
CSCC[C@H](NC(=O)[C@H](CC(C)C)NC(=O)[C@H](Cc1c[nH]c2ccccc12)NC(=O)[C@H](CCC(N)=O)NC(=O)[C@@H](NC(=O)[C@H](Cc1ccccc1)NC(=O)[C@H](CC(=O)O)NC(=O)[C@H](CCC(N)=O)NC(=O)[C@H](C)NC(=O)[C@H](CCCN=C(N)N)NC(=O)[C@H](CCCN=C(N)N)NC(=O)[C@H](CO)NC(=O)[C@H](CC(=O)O)NC(=O)[C@H](CC(C)C)NC(=O)[C@H](Cc1ccc(O)cc1)NC(=O)[C@H](CCCN=C(N)N)NC(=O)[C@H](CO)NC(=O)[C@H](Cc1ccc(O)cc1)NC(=O)[C@H](CC(=O)O)NC(=O)[C@H](CO)NC(=O)[C@@H](NC(=O)[C@H](Cc1ccccc1)NC(=O)[C@@H](NC(=O)[C@@H](C)NC(=O)[C@H](CCC(N)=O)NC(=O)[C@H](CO)NC(=O)[C@@H](N)Cc1c[nH]cn1)[C@@H](C)O)[C@@H](C)O)C(C)C)C(=O)N[C@@H](CC(N)=O)C(=O)N[C@H](C(=O)O)[C@@H](C)O	174	198	44						
CSCC[C@H](NC(=O)[C@H](CC(C)C)NC(=O)[C@H](Cc1c[nH]c2ccccc12)NC(=O)[C@H](CCC(N)=O)NC(=O)[C@@H](NC(=O)[C@H](Cc1ccccc1)NC(=O)[C@H](CC(=O)O)NC(=O)[C@H](CCC(N)=O)NC(=O)[C@H](C)NC(=O)[C@H](CCCN=C(N)N)NC(=O)[C@H](CCCN=C(N)N)NC(=O)[C@H](CO)NC(=O)[C@H](CC(=O)O)NC(=O)[C@H](CC(C)C)NC(=O)[C@H](Cc1ccc(O)cc1)NC(=O)[C@H](CCCN=C(N)N)NC(=O)[C@H](CO)NC(=O)[C@H](Cc1ccc(O)cc1)NC(=O)[C@H](CC(=O)O)NC(=O)[C@H](CO)NC(=O)[C@@H](NC(=O)[C@H](Cc1ccccc1)NC(=O)[C@@H](NC(=O)[C@@H](C)NC(=O)[C@H](CCC(N)=O)NC(=O)[C@H](CO)NC(=O)[C@H](N)Cc1ccc(Cl)cc1)[C@@H](C)O)[C@@H](C)O)C(C)C)C(=O)N[C@@H](CC(N)=O)C(=O)N[C@H](C(=O)O)[C@@H](C)O		158	9	176					
CSCC[C@H](NC(=O)[C@H](CC(C)C)NC(=O)[C@H](Cc1c[nH]c2ccccc12)NC(=O)[C@H](CCC(N)=O)NC(=O)[C@@H](NC(=O)[C@H](Cc1ccccc1)NC(=O)[C@H](CC(=O)O)NC(=O)[C@H](CCC(N)=O)NC(=O)[C@H](C)NC(=O)[C@H](CCCN=C(N)N)NC(=O)[C@H](CCCN=C(N)N)NC(=O)[C@H](CO)NC(=O)[C@H](CC(=O)O)NC(=O)[C@H](CC(C)C)NC(=O)[C@H](Cc1ccc(O)cc1)NC(=O)[C@H](CCCN=C(N)N)NC(=O)[C@H](CO)NC(=O)[C@H](Cc1ccc(O)cc1)NC(=O)[C@H](CC(=O)O)NC(=O)[C@H](CO)NC(=O)[C@@H](NC(=O)[C@H](Cc1ccccc1)NC(=O)[C@@H](NC(=O)CNC(=O)[C@H](CCC(N)=O)NC(=O)[C@H](CO)NC(=O)[C@@H](N)Cc1ccccc1)[C@@H](C)O)[C@@H](C)O)C(C)C)C(=O)N[C@@H](CC(N)=O)C(=O)N[C@H](C(=O)O)[C@@H](C)O (H-FSQGTFTSDYSRYLDSRRAQDFVQWLMNT-OH)	161	183	31						
CSCC[C@H](NC(=O)[C@H](CC(C)C)NC(=O)[C@H](Cc1c[nH]c2ccccc12)NC(=O)[C@H](CCC(N)=O)NC(=O)[C@@H](NC(=O)[C@H](Cc1ccccc1)NC(=O)[C@H](CC(=O)O)NC(=O)[C@H](CCC(N)=O)NC(=O)[C@H](C)NC(=O)[C@H](CCCN=C(N)N)NC(=O)[C@H](CCCN=C(N)N)NC(=O)[C@H](CO)NC(=O)[C@H](CC(=O)O)NC(=O)[C@H](CC(C)C)NC(=O)[C@H](Cc1ccc(O)cc1)NC(=O)[C@H](CCCN=C(N)N)NC(=O)[C@H](CO)NC(=O)[C@H](Cc1ccc(O)cc1)NC(=O)[C@H](CC(=O)O)NC(=O)[C@H](CO)NC(=O)[C@@H](NC(=O)[C@H](Cc1ccccc1)NC(=O)[C@@H](NC(=O)CNC(=O)[C@H](CCC(N)=O)NC(=O)[C@@H](N)CO)[C@@H](C)O)[C@@H](C)O)C(C)C)C(=O)N[C@@H](CC(N)=O)C(=O)N[C@H](C(=O)O)[C@@H](C)O (H-SQGTFTSDYSRYLDSRRAQDFVQWLMNT-OH)			4		165	186			
GLUCAGON			100				213 mg 100ml-1 [middle of 5 runs]	186 mg 100ml-1 [middle of 4 runs]	100
